# Measurements reported in PubChem BioAssay.
# The source made the active and inactive calls.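 The calls were made as follows, unless noted: active = viability at or below 10% of carrier control in both of two separate runs; inconclusive = viability at or below 10% in only one of the two runs; inactive = the rest.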
# Assays:
# [1] = reducers of endogenous Her2 protein level, primary screen, SKBR3 breast tumor cells, AlphaScreen, ATP viability (AID 461;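 active = Her2 level under about 52% in both replicate screens, with viability over 70% of control, limit read from the data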;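 as to Her2 level: lower value means less Her2 protein in the cells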;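 as to viability: percent of carrier control wells set as 100% viability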); conditions: 18-24 h, measured here: SKBR3 viability, ATP luminescence, at 10 µM
# [2] = target: Receptor tyrosine-protein kinase erbB-2 (Homo sapiens) (UniProt P04626); test: as above; conditions: 18-24 h, at 10 µM, stronger effect = lower value
# [3] = SK-BR-3 cell growth inhibitors, pilot screen, 24 h, human (AID 572); conditions: SK-BR-3 viability, CellTiter-Glo luminescence, at 10 µM, stronger effect = lower value;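 also: compound exposure lasted between 18 and 24 h rather than exactly 24 h; 100% = carrier-treated control wells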
# [4] = HUVEC growth inhibition – cell-based, human, primary screen (AID 575;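 active = viability at or below 30% in both replicate assays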;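 also: 100% = median of untreated cell wells with 0.1% DMSO on each plate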); conditions: HUVEC proliferation, CellTiter-Glo luminescence, 72 h; at 10 µM; stronger effect = lower value
# Method in brief: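 material = primary HUVEC, no more than 12 passages | input = 1250 cells per well | controls = vehicle and MePR control wells | measured by = CTG luminescence | times = 72 h compound incubation | format = collagen-coated 384-well format | read-out = % viability vs DMSO wells | doses = single 10 µM dose, 0.1% DMSO, from 5x medium stock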
# [5] = growth inhibitors of H69AR lung tumor, primary screen, human, duplicate replicates (AID 580;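 active = viability at or under a set limit in both replicates, limit being median viability minus 3 SD, cut at about 48% in these data, passing the limit was not always enough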;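 also: 100% = mean luminescence of untreated wells and 0% = no signal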); conditions: H69AR lung tumor cells viability, ATP luminescence, 72 h; at 10 µM; stronger effect = lower value
# [6] = reversal of MRP1-mediated doxorubicin resistance, pilot screen, H69AR cells, doxorubicin co-treatment (AID 601;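 active = viability loss from added drug above about 55%, and viability with drug at most 40%, in both replicates, limit read from the data, passing the limit was not always enough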); conditions: CellTiter-Glo, 72 h, at 10 µM; for differential viability (reversal): stronger effect = higher value
# [7] = 384-well plate pilot, post-Golgi transport modulator project, inhibition of yeast transport mutant growth (AID 636; in the data active = inhibition above about 31%); conditions: absorbance 615 nm, about 18 h, stronger effect = higher value
# [8] = growth suppression of yeast trafficking mutant, preliminary HTS, modulators of trafficking downstream of Golgi apparatus project, 1536-format plate, OD 615 nm (AID 637; in the data active = inhibition above about 30%); conditions: yeast transport mutant growth, absorbance 615 nm, 18 h; stronger effect = higher value
# [9] = H69AR cells + 2 uM doxorubicin, measured here: viability with 2 uM doxorubicin, stronger effect = lower value
# [10] = H69AR cells, compound alone cytotoxicity
# Chain of Receptor tyrosine-protein kinase erbB-2 (Homo sapiens) (P04626 whole entry, looked up): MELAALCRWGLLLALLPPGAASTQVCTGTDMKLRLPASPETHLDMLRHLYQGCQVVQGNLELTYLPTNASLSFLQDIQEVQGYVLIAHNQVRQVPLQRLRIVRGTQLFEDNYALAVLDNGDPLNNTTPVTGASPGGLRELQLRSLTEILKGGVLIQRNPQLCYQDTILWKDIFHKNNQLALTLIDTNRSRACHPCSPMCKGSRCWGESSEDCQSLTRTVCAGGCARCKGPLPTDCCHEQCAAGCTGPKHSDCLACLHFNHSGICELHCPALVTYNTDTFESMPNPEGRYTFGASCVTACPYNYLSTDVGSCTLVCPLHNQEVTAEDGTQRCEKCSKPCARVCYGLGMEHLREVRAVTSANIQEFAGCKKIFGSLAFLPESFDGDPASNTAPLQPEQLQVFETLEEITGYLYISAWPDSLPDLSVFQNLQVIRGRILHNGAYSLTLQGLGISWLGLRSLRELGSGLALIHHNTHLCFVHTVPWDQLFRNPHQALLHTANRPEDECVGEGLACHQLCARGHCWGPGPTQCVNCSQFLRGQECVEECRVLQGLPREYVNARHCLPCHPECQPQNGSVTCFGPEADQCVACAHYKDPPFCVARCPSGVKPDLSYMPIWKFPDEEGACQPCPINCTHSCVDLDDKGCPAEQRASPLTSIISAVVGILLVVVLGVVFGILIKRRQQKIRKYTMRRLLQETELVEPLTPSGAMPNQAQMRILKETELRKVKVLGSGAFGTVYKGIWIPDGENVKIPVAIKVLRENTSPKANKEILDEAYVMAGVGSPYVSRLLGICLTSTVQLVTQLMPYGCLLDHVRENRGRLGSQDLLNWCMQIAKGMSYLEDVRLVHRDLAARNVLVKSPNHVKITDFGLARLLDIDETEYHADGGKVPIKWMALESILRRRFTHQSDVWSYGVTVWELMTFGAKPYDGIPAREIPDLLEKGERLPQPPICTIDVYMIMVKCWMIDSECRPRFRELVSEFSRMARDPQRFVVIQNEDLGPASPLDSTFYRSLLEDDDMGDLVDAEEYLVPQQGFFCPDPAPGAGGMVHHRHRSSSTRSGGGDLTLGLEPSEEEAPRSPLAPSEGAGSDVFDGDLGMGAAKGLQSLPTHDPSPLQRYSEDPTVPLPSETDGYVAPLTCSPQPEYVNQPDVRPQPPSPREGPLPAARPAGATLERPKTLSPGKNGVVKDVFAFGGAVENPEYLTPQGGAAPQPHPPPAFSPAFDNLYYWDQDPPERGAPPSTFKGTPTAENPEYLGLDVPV
SMILES,viability [1] [%],Her2 level [2],viability [3],viability [4],viability [5],differential viability (reversal) ([6]; H69AR cells + 2 uM doxorubicin),"viability [6, 9] [%]","viability [6, 10] [%]",inhibition [7],inhibition [8]
O=C(Nc1ccc(N2CCCCC2)cc1)c1ccc(F)cc1,84,106% (inactive),84% (inactive),80% (inactive),83.1% (inactive),4.35% (inactive),78.8,83.1,1.79% (inactive),-0.5% (inactive)
O=C(Cn1ncc2c(=O)oc3ccccc3c21)NCC1CCCO1 (stereo not given),104,102% (inactive),104% (inactive),108% (inactive),94.8% (inactive),-7.15% (inactive),102,94.8,-3.59% (inactive),-1.17% (inactive)
Cc1cc2ccccn2c1C(=O)c1ccncc1,114,98% (inactive),114% (inactive),106% (inactive),87.9% (inactive),9.15% (inactive),78.8,87.9,-3.77% (inactive),2.22% (inactive)
CCCCCn1c(CN2CCN(C)CC2)nc2c1c(=O)n(C)c(=O)n2C,103,103% (inactive),103% (inactive),98.4% (inactive),85.9% (inactive),-6.67% (inactive),92.5,85.9,-3.87% (inactive),-2.67% (inactive)
CCN(CC)S(=O)(=O)c1ccc2c(c1)c(=O)c(C(=O)NCCOC)cn2C,88.5,99.5% (inactive),88.5% (inactive),101% (inactive),83.1% (inactive),-12.5% (inactive),95.6,83.1,-5.95% (inactive),-5.5% (inactive)
CC(C)CCn1c(N)c(S(=O)(=O)c2cccs2)c2nc3ccccc3nc21,171,43% (active),171% (inactive),49.8% (inactive),42.9% (active),-14.9% (inactive),57.7,42.9,-3.95% (inactive),-3.17% (inactive)
Cc1onc(-c2ccccc2)c1C(=O)Nc1ccc(S(=O)(=O)N2CCCCC2)cc1,95.5,94.5% (inactive),95.5% (inactive),58.4% (inactive),88.9% (inactive),-3.39% (inactive),92.3,88.9,-0.77% (inactive),1% (inactive)
O=S(=O)(Nc1nc2ccccc2nc1NCc1ccco1)c1ccc(Cl)cc1,94,103% (inactive),94% (inactive),69.6% (inactive),65.3% (inactive),-4.42% (inactive),69.8,65.3,-4.42% (inactive),4.83% (inactive)
COC(=O)c1ccccc1NC(=O)CC(NCc1ccccc1)C(=O)O (stereo not given),102,111% (inactive),102% (inactive),103% (inactive),104% (inactive),0.78% (inactive),103,104,-2.11% (inactive),-12.3% (inactive)
COc1ccc(CCn2c(C)cc(C(=O)CSc3nnnn3C)c2C)cc1,99.5,144% (inactive),99.5% (inactive),81.7% (inactive),101% (inactive),-3.11% (inactive),104,101,-0.13% (inactive),-1.83% (inactive)
Cc1csc2nc(CNC(=O)c3ccco3)cn12,86,102% (inactive),86% (inactive),95.6% (inactive),112% (inactive),13.9% (inactive),98.5,112,-1.2% (inactive),-4.35% (inactive)
O=C(NCc1ccc2c(c1)OCO2)c1ccccn1,98.5,107% (inactive),98.5% (inactive),92.8% (inactive),88.5% (inactive),3.29% (inactive),85.2,88.5,-6.27% (inactive),-12.1% (inactive)
COc1cccc(NC(=O)Cc2nnc(SCC(=O)c3ccccc3)n2C)c1,92,83.5% (inactive),92% (inactive),85% (inactive),68.1% (inactive),8.65% (inactive),59.4,68.1,-2.24% (inactive),-3.49% (inactive)
CC(C)N(C=O)C1(C(=O)NC2CCCCC2)CCCCC1,100,106% (inactive),100% (inactive),97.9% (inactive),112% (inactive),13.7% (inactive),97.9,112,-0.53% (inactive),-6.61% (inactive)
CCOC(=O)c1ccc(NC2OC(=O)c3ccccc32)cc1 (stereo not given),106,93% (inactive),106% (inactive),77.4% (inactive),91.9% (inactive),-3.92% (inactive),95.8,91.9,-6.89% (inactive),6.17% (inactive)
CC(C)(C)C(=O)CNS(=O)(=O)c1ccc(S(=O)(=O)NC2CCCC2)cc1,104,92% (inactive),104% (inactive),115% (inactive),98.8% (inactive),11.2% (inactive),87.6,98.8,-3.56% (inactive),1.9% (inactive)
